Reference: ChEMBL document CHEMBL1137764, “Design, synthesis, antibacterial activity and physicochemical parameters of novel N-4-piperazinyl derivatives of norfloxacin” (Bioorg Med Chem, 2009)
Converted amounts (≈) assume the structure as drawn.

Tests used:
[1] = system: Pseudomonas aeruginosa; assay: Antimicrobial activity against Pseudomonas aeruginosa at 4 ug/ml after 24 hrs by agar diffusion technique; format: functional; conditions: read-out: DIZ
Procedure, shortened: (§1)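 Strains came from a university microbiology department. Inocula were 10⁶ CFU/mL. Mueller-Hinton agar was seeded with culture, poured 3–4 mm thick, and 10 mm cups were bored. Compounds were dissolved in DMF (10 mg/mL stock), diluted, and the solution was placed in the cups. Plates were incubated at 37 °C overnight. Inhibition zone diameter (mm) was read at 24 h.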

[2] = system: Pseudomonas aeruginosa; assay: Antimicrobial activity against Pseudomonas aeruginosa at 16 ug/ml after 24 hrs by agar diffusion technique; format: functional; conditions: read-out: DIZ; procedure, shortened: as §1
[3] = system: Pseudomonas aeruginosa; assay: Antimicrobial activity against Pseudomonas aeruginosa at 64 ug/ml after 24 hrs by agar diffusion technique; format: functional; conditions: read-out: DIZ; procedure, shortened: as §1
[4] = system: Pseudomonas aeruginosa; assay: Antimicrobial activity against Pseudomonas aeruginosa at 128 ug/ml after 24 hrs by agar diffusion technique; format: functional; conditions: read-out: DIZ; procedure, shortened: as §1
[5] = system: Pseudomonas aeruginosa; assay: Antimicrobial activity against Pseudomonas aeruginosa at 512 ug/ml after 24 hrs by agar diffusion technique; format: functional; conditions: read-out: DIZ; procedure, shortened: as §1
[6] = system: Escherichia coli; assay: Antimicrobial activity against Escherichia coli at 4 ug/ml after 24 hrs by agar diffusion technique; format: functional; conditions: read-out: DIZ; procedure, shortened: as §1
[7] = system: Escherichia coli; assay: Antimicrobial activity against Escherichia coli at 16 ug/ml after 24 hrs by agar diffusion technique; format: functional; conditions: read-out: DIZ; procedure, shortened: as §1
[8] = system: Escherichia coli; assay: Antimicrobial activity against Escherichia coli at 64 ug/ml after 24 hrs by agar diffusion technique; format: functional; conditions: read-out: DIZ; procedure, shortened: as §1
[9] = system: Escherichia coli; assay: Antimicrobial activity against Escherichia coli at 128 ug/ml after 24 hrs by agar diffusion technique; format: functional; conditions: read-out: DIZ; procedure, shortened: as §1
[10] = system: Escherichia coli; assay: Antimicrobial activity against Escherichia coli at 512 ug/ml after 24 hrs by agar diffusion technique; format: functional; conditions: read-out: DIZ; procedure, shortened: as §1
[11] = system: Klebsiella pneumoniae; assay: Antimicrobial activity against Klebsiella pneumoniae at 4 ug/ml after 24 hrs by agar diffusion technique; format: functional; conditions: read-out: DIZ; procedure, shortened: as §1
[12] = system: Klebsiella pneumoniae; assay: Antimicrobial activity against Klebsiella pneumoniae at 16 ug/ml after 24 hrs by agar diffusion technique; format: functional; conditions: read-out: DIZ; procedure, shortened: as §1
[13] = system: Klebsiella pneumoniae; assay: Antimicrobial activity against Klebsiella pneumoniae at 64 ug/ml after 24 hrs by agar diffusion technique; format: functional; conditions: read-out: DIZ; procedure, shortened: as §1
[14] = system: Klebsiella pneumoniae; assay: Antimicrobial activity against Klebsiella pneumoniae at 128 ug/ml after 24 hrs by agar diffusion technique; format: functional; conditions: read-out: DIZ; procedure, shortened: as §1
[15] = system: Klebsiella pneumoniae; assay: Antimicrobial activity against Klebsiella pneumoniae at 512 ug/ml after 24 hrs by agar diffusion technique; format: functional; conditions: read-out: DIZ; procedure, shortened: as §1
[16] = system: Staphylococcus aureus; assay: Antimicrobial activity against Staphylococcus aureus at 4 ug/ml after 24 hrs by agar diffusion technique; format: functional; conditions: read-out: DIZ; procedure, shortened: as §1
[17] = system: Staphylococcus aureus; assay: Antimicrobial activity against Staphylococcus aureus at 16 ug/ml after 24 hrs by agar diffusion technique; format: functional; conditions: read-out: DIZ; procedure, shortened: as §1
[18] = system: Staphylococcus aureus; assay: Antimicrobial activity against Staphylococcus aureus at 64 ug/ml after 24 hrs by agar diffusion technique; format: functional; conditions: read-out: DIZ; procedure, shortened: as §1
[19] = system: Staphylococcus aureus; assay: Antimicrobial activity against Staphylococcus aureus at 128 ug/ml after 24 hrs by agar diffusion technique; format: functional; conditions: read-out: DIZ; procedure, shortened: as §1
[20] = system: Staphylococcus aureus; assay: Antimicrobial activity against Staphylococcus aureus at 512 ug/ml after 24 hrs by agar diffusion technique; format: functional; conditions: read-out: DIZ; procedure, shortened: as §1
[21] = system: Pseudomonas aeruginosa; assay: Antimicrobial activity against Pseudomonas aeruginosa after 24 hrs by agar diffusion technique; format: functional; conditions: for MIC: Pseudomonas aeruginosa, 24 h
Procedure, shortened: (§2)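 Agar cup diffusion on Mueller-Hinton agar seeded from 10⁶ CFU/mL suspensions, with 10 mm cups in a 3–4 mm layer. Compounds were in DMF (10 mg/mL stock) at several concentrations. Plates were incubated at 37 °C and zones measured after 24 h. MIC was taken as the intercept of the plot of log concentration against inhibition zone diameter.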

[22] = system: Escherichia coli; assay: Antimicrobial activity against Escherichia coli after 24 hrs by agar diffusion technique; format: functional; conditions: for MIC: Escherichia coli, 24 h; procedure, shortened: as §2
[23] = system: Klebsiella pneumoniae; assay: Antimicrobial activity against Klebsiella pneumoniae after 24 hrs by agar diffusion technique; format: functional; conditions: for MIC: Klebsiella pneumoniae, 24 h; procedure, shortened: as §2
[24] = system: Staphylococcus aureus; assay: Antimicrobial activity against Staphylococcus aureus after 24 hrs by agar diffusion technique; format: functional; conditions: for MIC: Staphylococcus aureus, 24 h; procedure, shortened: as §2
[25] = Octanol-phosphate buffer partition coefficient, log D at pH 7.4 by spectrophotometry; format: physicochemical
Procedure, shortened: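 Shake-flask method. A 0.2 mg/mL stock was diluted into pH 7.4 phosphate buffer and mixed with an equal volume of n-octanol, phases mutually presaturated and protected from light. Samples were vortexed 3 min, then shaken 5 h at 25 °C. Both phases were assayed by UV at 270–280 nm. D is the molar concentration ratio, octanol to aqueous.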

Row | Structure (SMILES) | zone of inhibition at 4 µg/mL [1] | zone of inhibition at 16 µg/mL [2] | zone of inhibition at 64 µg/mL [3] | zone of inhibition at 128 µg/mL [4] | zone of inhibition at 512 µg/mL [5] | zone of inhibition at 4 µg/mL [6] | zone of inhibition at 16 µg/mL [7] | zone of inhibition at 64 µg/mL [8] | zone of inhibition at 128 µg/mL [9] | zone of inhibition at 512 µg/mL [10] | zone of inhibition at 4 µg/mL [11] | zone of inhibition at 16 µg/mL [12] | zone of inhibition at 64 µg/mL [13] | zone of inhibition at 128 µg/mL [14] | zone of inhibition at 512 µg/mL [15] | logMIC [21] | MIC [21] | logMIC [22] | MIC [22] | logMIC [23] | also measured
1 | CCn1cc(C(=O)O)c(=O)c2cc(F)c(N3CCN(CN4CCOCC4)CC3)cc21 | 0 mm | 0 mm | 3 mm | 3 mm | 15 mm | 0 mm | 0 mm | 0 mm | 0 mm | 30 mm | 0 mm | 0 mm | 0 mm | 0 mm | 20 mm | 1.2 | 16 µg/mL (≈ 38.2 µM) | 2.11 | 128 µg/mL (≈ 306 µM) | 2.11 | zone of inhibition at 4 µg/mL [16]: 5 mm; zone of inhibition at 16 µg/mL [17]: 7 mm; zone of inhibition at 64 µg/mL [18]: 7 mm; zone of inhibition at 128 µg/mL [19]: 8 mm; zone of inhibition at 512 µg/mL [20]: 10 mm; MIC [23]: 128 µg/mL (≈ 306 µM); logMIC [24]: 0; MIC [24]: < 1 µg/mL; logD [25]: -0.043
2 | CCn1cc(C(=O)O)c(=O)c2cc(F)c(N3CCN(c4nnc(-c5ccccc5)c(-c5ccccc5)n4)CC3)cc21 | 0 mm | 0 mm | 0 mm | 0 mm | 0 mm | 0 mm | 0 mm | 0 mm | 0 mm | 0 mm | 0 mm | 0 mm | 0 mm | 0 mm | 0 mm | 2.71 | > 512 µg/mL | 2.71 | > 512 µg/mL | 2.71 | MIC [23]: > 512 µg/mL; logMIC [24]: 1.81; MIC [24]: 64 µg/mL (≈ 116 µM); logD [25]: -0.072
3 | CCn1cc(C(=O)O)c(=O)c2cc(F)c(N3CCN(CN4C(=O)c5cccc6cccc(c56)C4=O)CC3)cc21 | 0 mm | 0 mm | 0 mm | 0 mm | 10 mm | 0 mm | 0 mm | 0 mm | 0 mm | 13 mm | 0 mm | 0 mm | 0 mm | 8 mm | 9 mm | 2.11 | 128 µg/mL (≈ 242 µM) | 2.11 | 128 µg/mL (≈ 242 µM) | 1.81 | zone of inhibition at 4 µg/mL [16]: 0 mm; zone of inhibition at 16 µg/mL [17]: 0 mm; zone of inhibition at 64 µg/mL [18]: 0 mm; zone of inhibition at 128 µg/mL [19]: 0 mm; zone of inhibition at 512 µg/mL [20]: 15 mm; MIC [23]: 64 µg/mL (≈ 121 µM); logMIC [24]: 2.11; MIC [24]: 128 µg/mL (≈ 242 µM); logD [25]: -0.9
4 | CCn1cc(C(=O)O)c(=O)c2cc(F)c(N3CCN(C4CCCC4)CC3)cc21 | 0 mm | 0 mm | 0 mm | 0 mm | 0 mm | 0 mm | 0 mm | 0 mm | 3 mm | 8 mm | 0 mm | 0 mm | 2 mm | 3 mm | 8 mm | 2.71 | > 512 µg/mL | 1.81 | 64 µg/mL (≈ 165 µM) | 1.11 | zone of inhibition at 4 µg/mL [16]: 0 mm; zone of inhibition at 16 µg/mL [17]: 0 mm; zone of inhibition at 64 µg/mL [18]: 4 mm; zone of inhibition at 128 µg/mL [19]: 7 mm; zone of inhibition at 512 µg/mL [20]: 15 mm; MIC [23]: 13 µg/mL (≈ 33.6 µM); logMIC [24]: 1.04; MIC [24]: 11 µg/mL (≈ 28.4 µM)
5 | CCn1cc(C(=O)O)c(=O)c2cc(F)c(N3CCN(CN4C(=O)c5ccccc5C4=O)CC3)cc21 | 0 mm | 0 mm | 0 mm | 10 mm | 12 mm | 0 mm | 0 mm | 0 mm | 0 mm | 9 mm | 0 mm | 0 mm | 4 mm | 8 mm | 10 mm | 1.81 | 64 µg/mL (≈ 134 µM) | 2.11 | 128 µg/mL (≈ 268 µM) | 0.95 | zone of inhibition at 4 µg/mL [16]: 0 mm; zone of inhibition at 16 µg/mL [17]: 0 mm; zone of inhibition at 64 µg/mL [18]: 0 mm; zone of inhibition at 128 µg/mL [19]: 0 mm; zone of inhibition at 512 µg/mL [20]: 0 mm; MIC [23]: 9 µg/mL (≈ 18.8 µM); logMIC [24]: 2.71; MIC [24]: > 512 µg/mL
